This note sets out measurements from ChEMBL document CHEMBL1151207, “Enniatins of Fusarium sp. strain F31 and their inhibition of Botrytis cinerea spore germination” (2004).

The subject of test [1] is Botrytis cinerea. The test is described as follows: Antifungal activity against Botrytis cinerea 98G1 assessed as drug level required for detectable inhibition of fungal growth after 24 hrs at 20 degC in darkness by microtiter plate method. The format is functional. Summed up:
(§1)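 B. cinerea 98G1 conidia (tomato leaf agar, near-UV induced sporulation, mesh-filtered) suspended at 10⁶ spores/mL in liquid Hagem, 100 μL per well over dried isolated enniatins or commercial enniatin mixture at 10, 25, 50, 75, 100 μg/mL. A620 read at inoculation and after 24 h at 20 ± 1 °C in darkness, plus stereomicroscope 4-rank scale; duplicate wells.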

Test [2] concerns Botrytis cinerea. Nature of the test: Antifungal activity against Botrytis cinerea 98G1 spore germination after 24 hrs at 20 degC in darkness by microtiter plate method. The format is functional. As to conditions: 98G1, 24 h. Summed up:
as §1

In brackets after ≈: the same amount, converted by molar mass. A value given as a limit tells only on which side of the number the result lay.

As to `CC[C@H](C)[C@H]1C(=O)O[C@H](C(C)C)C(=O)N(C)[C@@H](C(C)C)C(=O)O[C@H](C(C)C)C(=O)N(C)[C@@H](C(C)C)C(=O)O[C@H](C(C)C)C(=O)N1C` [ENNIATIN B1], the Activity in the test on Botrytis cinerea [1] was 25 µg/mL. Inhibition of growth against Botrytis cinerea [2] (MIC) required 75 µg/mL (≈ 115 µM).

Consider `CC(C)[C@@H]1NC(=O)[C@@H](C(C)C)OC(=O)[C@H](C(C)C)N(C)C(=O)[C@@H](C(C)C)OC(=O)[C@H](C(C)C)N(C)C(=O)[C@@H](C(C)C)OC1=O` [ENNIATIN B2], for which, in the test on Botrytis cinerea [1], the Activity was above 100 µg/mL. Moreover, in the test with Botrytis cinerea [2], the MIC is above 100 µg/mL.

As to `CC(C)C[C@H]1C(=O)O[C@H](C(C)C)C(=O)N(C)[C@@H](C(C)C)C(=O)O[C@H](C(C)C)C(=O)N(C)[C@@H](C(C)C)C(=O)O[C@H](C(C)C)C(=O)N1C` [ENNIATIN B4], the Activity in the test with Botrytis cinerea [1] was 50 µg/mL. Besides, in the test with Botrytis cinerea [2], the MIC was above 100 µg/mL.

For `CC(C)[C@H]1C(=O)O[C@H](C(C)C)C(=O)N(C)[C@@H](C(C)C)C(=O)O[C@H](C(C)C)C(=O)N(C)[C@@H](C(C)C)C(=O)O[C@H](C(C)C)C(=O)N1C` [ENNIATIN B], the Activity in the test on Botrytis cinerea [1] was 100 µg/mL. This compound also returned an MIC against Botrytis cinerea [2] above 100 µg/mL.

Regarding `CC(C)[C@H]1C(=O)O[C@H](C(C)C)C(=O)N(C)[C@@H](C)C(=O)O[C@H](C(C)C)C(=O)N(C)[C@@H](C(C)C)C(=O)O[C@H](C(C)C)C(=O)N1C` [ENNIATIN J1], the Activity in the test on Botrytis cinerea [1] was above 100 µg/mL. Besides, the minimal inhibitory concentration (MIC) against Botrytis cinerea [2] is above 100 µg/mL.

Take `CC[C@H]1C(=O)O[C@H](C(C)C)C(=O)N(C)[C@@H](C(C)C)C(=O)O[C@H](C(C)C)C(=O)N(C)[C@@H](C(C)C)C(=O)O[C@H](C(C)C)C(=O)N1C` [ENNIATIN K1]: in the test on Botrytis cinerea [1], the Activity came out at 100 µg/mL. Moreover, in the test on Botrytis cinerea [2], the minimum inhibitory concentration (MIC) was above 100 µg/mL.

A word on the MIC: it is the smallest concentration in the dilution series that meets the test's criterion for growth inhibition. Low values mean inhibition by little substance, high ones a need for much substance.
